MIN6 prolif-1: inducers of MIN6 beta-cell proliferation, primary screen, ATP luminescence, uHTS; MIN6 cells proliferation, ATPlite luminescence, 48 h; cells starved in 0.2% serum; 100% = growth in 10% serum; AID 2380, 2010; 330,000 tested, 0.29% active; proliferation, % at 10 µM;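 active = compounds whose signal lies at least 3.5 SD above the mean of all wells on their plate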;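 note: 0% = DMSO-treated cells in low-serum medium and 100% = 10% serum control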
m5-HT2A agonist: mouse Htr2a agonists via beta-arrestin recruitment, primary screen, cell-based, luminescence; 5-hydroxytryptamine receptor 2A (Mus musculus), P35363; AID 624169, 2012; CHO-K1 mHTR2A beta-arrestin complementation; percent of 30 µM serotonin response; activation, % at 7.6 µM; 360,000 tested, 0.66% active;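 active = activation above a run cutoff, the mean activation of all tested compounds plus 3 SD, cut at about 14% in these data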;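 note: 0% = plate median of compound wells and 100% = 30 µM serotonin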
Target sequence (P35363 whole entry, looked up): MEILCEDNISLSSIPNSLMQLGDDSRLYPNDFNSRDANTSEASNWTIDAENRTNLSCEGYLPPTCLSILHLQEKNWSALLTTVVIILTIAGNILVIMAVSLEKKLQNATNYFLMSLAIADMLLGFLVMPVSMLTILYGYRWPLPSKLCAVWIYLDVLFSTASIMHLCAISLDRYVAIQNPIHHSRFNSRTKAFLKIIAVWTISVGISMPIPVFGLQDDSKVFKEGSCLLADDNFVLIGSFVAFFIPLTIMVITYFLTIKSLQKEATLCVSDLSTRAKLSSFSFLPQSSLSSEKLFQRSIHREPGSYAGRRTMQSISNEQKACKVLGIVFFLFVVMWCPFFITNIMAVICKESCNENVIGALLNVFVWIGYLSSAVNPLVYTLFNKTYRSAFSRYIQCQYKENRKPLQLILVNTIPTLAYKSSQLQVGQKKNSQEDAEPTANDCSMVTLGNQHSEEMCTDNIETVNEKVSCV
SR-BI DiI-HDL act: activators of SR-BI mediated DiI-HDL uptake, primary screen, ldlA[mSR-BI] CHO cells, DiI fluorescence; activation, % at 12.5 µM; 320,000 tested, 0.096% active; 3 h; 100 = double the neutral-control signal;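 active = mean replicate activation of at least 60% and every replicate at or above 60%; inconclusive = mean or all-replicate condition met, but not both; inactive = mean below 60% and not all replicates reaching 60%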;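 note: 0% = median plate neutral-control signal and 100% = twice that signal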
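System: CHO ldlA[mSR-BI] cells / Medium: HEPES-buffered (25 mM, pH 7.4) F12 plus 0.5% BSA / Probe or stimulus: labelled HDL, 10 µg/mL / Doses: single compound concentration, delivered by pin transfer / Schedule: 3 h, 37 °C / Measured by: DiI fluorescence, bottom read / Measure: cell-associated DiI fluorescence as measure of HDL uptake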
SR-BI DiI inh: inhibitors of SR-BI mediated HDL lipid uptake, primary screen, ldlA[mSR-BI] cells, fluorescence, single point; Scavenger receptor class B member 1 (Mus musculus), Q61009; ldlA[mSR-BI] CHO cells, DiI-HDL uptake fluorescence, 3 h; 320,000 tested, 0.96% active; inhibition, % at 12.5 µM; AID 488896, 2010;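 active = mean replicate inhibition of at least 70% and a set share of replicates each scoring 70 or more; inconclusive = meets just one of the two criteria; inactive = fails both criteria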;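 note: 0% = median of neutral control wells and 100% = median of positive control wells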
Insulin prom up: insulin promoter activators in MIN6 cells, imaging, high-content screening, mouse beta cells; MIN6 insulin promoter-GFP reporter; active compounds read high; z-score at 5 µM; 190,000 tested, 0.3% active; AID 1625, 2009;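 active = z-score above 3 at 5 µM with at least 500 cells counted in the well; inconclusive = wells under 500 cells, flagged as cytotoxic or low count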
Calb FLC: C. albicans growth inhibition with fluconazole, primary screen, CaCi-2 strain, Alamar Blue fluorescence | C. albicans CaCi-2 + fluconazole, 48 h | growth inhibition, % (test concentration not listed) | 300,000 tested, 0.57% active | AID 1979, 2009;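 active = growth inhibition above about 58% in most replicates, limit read from the data, passing the limit was not always enough; inconclusive = exactly half the replicates above a set limit; inactive = most replicates below a set limit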;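 note: all wells also contain fluconazole at 8 µg/ml as a sub-toxic cotreatment; 0% = median of DMSO wells and 100% = median of geldanamycin control wells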
MIN6 prolif-2: inducers of beta-cell proliferation in MIN6, confirmation, MIN6 cells, mouse; shares compounds with MIN6 prolif-1; ATPlite luminescence, 48 h; cells kept in 0.2% serum; scaled between 0.2% and 10% serum; proliferation increase, % at 50 µM; 920 tested, under 10 active;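 active = proliferation increase above 40% at any of the four tested concentrations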
* = called active by the depositor; ? = inconclusive; · = no result shown. Compounds with a hit are over-represented: about 2.4% of the library has one in this group of screens.

SMILES	MIN6 prolif-1	m5-HT2A agonist	SR-BI DiI-HDL act	SR-BI DiI inh	Insulin prom up	Calb FLC	MIN6 prolif-2
O=C(c1ccco1)N1CCN(c2ccc([N+](=O)[O-])c(N3CCOCC3)c2)CC1	9.7*	-2.0	-18.6	18.6	-1.04	-16.6	1.4
O=C1N(CCCl)c2ccc(Br)cc2C12OCCO2	1.6	0.0	-14.7	14.7	·	-2.0	·
CCCCn1c(N)c(N(C(=O)CSc2nnnn2-c2ccccc2C)C2CCCC2)c(=O)[nH]c1=O	-2.2	4.2	-48.1	48.1	·	·	·
COc1ccc(NC(=O)CN(C)C(=O)c2cccc(S(=O)(=O)N3CCCc4ccccc43)c2)cc1	-3.6	-3.2	-38.5	38.5	·	4.9	·
CNC(=O)Nc1ccc2snnc2c1	1.0	-6.8	-0.1	0.1	0.83	1.1	·
CC(C)(C)NC(=O)C12CC3CC(CC(Cl)(C3)C1)C2	8.0*	-0.4	5.6	-5.6	-0.63	-3.4	-1.8
CCc1ccc2c(c1)c1nc(C)sc1n2CC	-0.2	-1.6	-14.9	14.9	0.41	-7.7	·
CCN(Cc1cccc(F)c1)C(=O)c1ccc2ccccc2n1	1.6	-4.9	·	·	·	-0.1	·
CCOc1ccc(-n2cnnn2)cc1S(=O)(=O)Nc1c(C)cccc1C	6.1*	2.1	1.8	-1.8	0.12	6.1	0.7
COc1ccc(OCC(=O)NNC(=O)C2CCN(c3ncnc4sc(C)c(C)c34)CC2)cc1	-2.4	2.4	-55.9	55.9	·	·	·
CCOc1cc(N2CCOCC2)c(OCC)cc1NC(=O)c1cnccn1	9.3*	-2.7	·	·	·	·	3.2
CCOC(=O)N/N=C\c1ccc([N+](=O)[O-])o1	-3.9	-2.3	29.5	-29.5	-0.32	22.1	·
COc1ccc(Cl)cc1C(=O)OCC(=O)NCCNC(=O)COC(=O)c1cc(Cl)ccc1OC	9.7*	8.0	-29.9	29.9	·	2.2	1.1
Cc1ccc(NC(=O)COC(=O)CCc2c[nH]c3ccccc23)cc1	·	-0.8	·	·	·	·	·
O=C(O)c1cccc(Nc2nc3ccccc3nc2NS(=O)(=O)c2ccc(F)cc2)c1	-0.1	3.6	20.0	-20.0	·	·	·
Cc1ccccc1C(=O)Nc1ccccc1	-3.9	-0.1	4.4	-4.4	-0.66	-3.8	·
Cc1cc(Br)c(NC(=O)COC(=O)C2CCCCC2)c(Br)c1	10.6*	11.1	25.9	-25.9	·	·	-5.9
C=CCN(c1ccccc1)S(=O)(=O)c1cccc(C(=O)O)c1	2.6	-1.9	12.8	-12.8	·	-13.4	·
Cc1cc(NC(=O)CCC(=O)N(Cc2cccs2)C(C)(C)C(=O)NC2CCCCC2)no1	6.2*	-2.3	·	·	·	-6.5	-0.8
CN[C@H]1C[C@@H](c2ccccc2)N(C(C)=O)C[C@H]1CO	·	0.5	·	·	·	·	·
O=S(=O)(NCCc1ccccc1)c1cccs1	-1.0	-2.4	-7.6	7.6	·	12.0	·
CCOC(=O)c1c(-c2cccs2)csc1NC(C)=O	12.7*	12.1	·	·	-0.2	-4.2	-6.2
COc1ccc2c(c1OC)C(=O)OC2C1c2c(cc3c(c2OC)OCO3)CCN1C (stereo not given)	-0.1	-1.9	1.8	0.6	-0.73	3.0	·
O=C(Nc1ccc(F)cc1)c1ccccc1NS(=O)(=O)N1CCCC1	8.5*	-4.7	-2.6	2.6	0.45	?	-6.3
O=C(NC(=S)NCCc1ccccc1)c1cccc(Cl)c1	-7.2	-3.6	12.8	-12.8	·	-20.9	·
SMILES	MIN6 prolif-1	m5-HT2A agonist	SR-BI DiI-HDL act	SR-BI DiI inh	Insulin prom up	Calb FLC	MIN6 prolif-2
COc1ccc(OC)c(C(O)c2ncc(-c3ccccc3OC)[nH]2)c1 (stereo not given)	·	-4.2	·	·	·	·	·
COc1cc(C(=O)N=c2sc3ccccc3n2C)cc(OC)c1OC	-0.6	-2.0	-71.7	?	-2.71	17.9	·
COc1ccc(C2=Nn3c(nnc3-c3ccncc3)SC2)cc1	13.5*	-0.3	-17.1	17.1	0.19	-13.0	3.7
CCc1nc(N)c(C#N)c(-c2ccco2)c1C	7.1*	0.1	-26.6	26.6	-0.21	11.3	4.3
COc1cccc2c1c(NC(=O)Nc1ccc(F)cc1F)nn2C	6.8*	0.2	-7.2	7.2	-0.08	-7.0	-2.8
COc1ccc(CCN2CC(C(=O)N(C)CCn3nc(C)cc3C)CCC2=O)cc1 (stereo not given)	3.5	-4.4	11.2	-11.2	·	-1.7	·
COc1ccc(C(=O)/C=C/Nc2ccc(NC(C)=O)cc2)cc1OC	-3.2	9.1	-45.6	45.6	·	4.9	·
Brc1nnc2n1-c1ccccc1Sc1ccccc1-2	5.6*	-5.0	-14.6	14.6	·	·	-6.0
O=C(OCCCc1cc2ccccc2c(=O)o1)N1CCOCC1	7.8*	1.9	-6.2	6.2	·	·	4.0
Cc1cc(C)cc(N(CCC(=O)Nc2nnc(C)s2)S(=O)(=O)c2ccc(Cl)cc2)c1	0.0	0.9	40.6	-40.7	1.11	-6.5	·
COc1ccc(Cn2c(=O)c3[nH]cnc3n(-c3ccccc3C)c2=O)cc1	10.1*	-1.8	-11.3	11.3	-0.42	11.5	7.8
COc1cccc(C2(C)NC(=O)N(CC(=O)Nc3ccc(N4CCOCC4)cc3)C2=O)c1 (stereo not given)	4.7	-1.9	4.0	-4.0	·	·	·
CCOc1ncccc1C(=O)Nc1ccc2c(C)cc(=O)oc2c1	8.1*	2.4	-34.3	34.3	-0.21	11.2	2.6
CCCN(C(=O)CCNC(=O)Cn1cnc2ccccc2c1=O)c1cccc(Cl)c1	2.1	-5.1	·	·	·	5.0	·
